Data set [1] deals with Melanocortin receptor 4 (Homo sapiens) (UniProt P32245). Kind of data set: Activity at melanocortin 4 receptor (unknown origin).
For data set [2], the target named is T1, Glucagon-like peptide 1 receptor (Homo sapiens, UniProt P43220). Kind of data set: Positive allosteric modulation of human recombinant GLP1 receptor expressed in 9-3-H cells by calcium mobilization assay. Format: functional, cell-based. On the technique in general: Calcium flux is commonly read through the fluorescence of an indicator in the cells.
T1 sequence (P43220 whole entry): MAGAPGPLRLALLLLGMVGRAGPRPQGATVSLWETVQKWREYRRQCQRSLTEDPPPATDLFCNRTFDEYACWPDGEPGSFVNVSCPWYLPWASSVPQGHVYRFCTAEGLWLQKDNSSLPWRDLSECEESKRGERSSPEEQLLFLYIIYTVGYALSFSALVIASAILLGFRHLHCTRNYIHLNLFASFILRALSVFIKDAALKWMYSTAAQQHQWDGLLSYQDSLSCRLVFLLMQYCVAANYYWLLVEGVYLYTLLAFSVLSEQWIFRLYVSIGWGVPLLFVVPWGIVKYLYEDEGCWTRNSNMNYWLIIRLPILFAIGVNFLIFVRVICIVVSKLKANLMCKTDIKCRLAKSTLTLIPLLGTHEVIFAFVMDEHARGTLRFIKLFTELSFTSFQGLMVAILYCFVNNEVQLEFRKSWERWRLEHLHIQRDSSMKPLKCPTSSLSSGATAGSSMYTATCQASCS
In data set [3] the target is T1, Glucagon-like peptide 1 receptor. Kind of data set: Positive allosteric modulation of human recombinant GLP1 receptor expressed in 9-3-H cells by calcium mobilization assay relative to control. It counts as functional, cell-based.
Data set [4] deals with Glucagon receptor (Homo sapiens) (UniProt P47871). Kind of data set: Activity at glucagon receptor (unknown origin).
Glucagon receptor (Homo sapiens), sequence (P47871 whole entry, looked up): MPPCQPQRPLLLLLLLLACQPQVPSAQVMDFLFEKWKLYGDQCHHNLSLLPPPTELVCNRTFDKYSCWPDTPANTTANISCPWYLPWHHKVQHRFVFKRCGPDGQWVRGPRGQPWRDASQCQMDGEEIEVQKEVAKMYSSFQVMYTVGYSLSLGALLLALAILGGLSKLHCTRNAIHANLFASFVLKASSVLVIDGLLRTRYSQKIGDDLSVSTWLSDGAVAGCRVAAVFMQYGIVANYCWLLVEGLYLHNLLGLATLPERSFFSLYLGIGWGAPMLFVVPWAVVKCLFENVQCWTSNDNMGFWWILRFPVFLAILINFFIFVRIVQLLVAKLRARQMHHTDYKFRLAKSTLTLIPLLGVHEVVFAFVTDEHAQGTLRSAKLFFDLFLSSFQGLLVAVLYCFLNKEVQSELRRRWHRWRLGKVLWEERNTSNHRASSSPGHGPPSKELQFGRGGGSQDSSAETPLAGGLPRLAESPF
A further data set deals with Cytochrome P450 2C9 (Homo sapiens, UniProt P11712). Kind of data set: Inhibition of CYP2C9 (unknown origin). Format: ADME. In short, it runs like this:
(§1)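 An in vitro cassette P450 inhibition assay was run in microsomes, with 1A2, 2C9, 2D6 and 3A4 tested together. IC50 values are reported in μM.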

For data set [5], the system named is Plasma. Kind of data set: Fraction unbound in human plasma. Format: ADME, cell-free.
A further data set deals with Cytochrome P450 2D6 (Homo sapiens, UniProt P10635). Kind of data set: Inhibition of CYP2D6 (unknown origin). It counts as ADME. The method in brief: as §1
Cytochrome P450 2D6, sequence (P10635 whole entry): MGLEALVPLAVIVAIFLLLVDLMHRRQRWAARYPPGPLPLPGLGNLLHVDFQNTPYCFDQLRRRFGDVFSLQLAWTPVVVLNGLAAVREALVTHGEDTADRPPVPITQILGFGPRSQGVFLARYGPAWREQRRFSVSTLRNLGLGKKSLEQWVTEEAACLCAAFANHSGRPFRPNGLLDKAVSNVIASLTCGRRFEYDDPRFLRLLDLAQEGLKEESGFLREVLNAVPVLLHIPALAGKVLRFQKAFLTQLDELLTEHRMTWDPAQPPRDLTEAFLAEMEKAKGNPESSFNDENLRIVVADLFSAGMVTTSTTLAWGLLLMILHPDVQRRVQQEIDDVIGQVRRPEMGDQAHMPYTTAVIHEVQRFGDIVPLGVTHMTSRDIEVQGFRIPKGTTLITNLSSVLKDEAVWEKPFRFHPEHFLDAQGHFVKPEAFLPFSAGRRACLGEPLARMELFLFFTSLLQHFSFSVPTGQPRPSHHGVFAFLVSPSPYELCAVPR
The target in the next data set is T2, Cytochrome P450 1A2 (Homo sapiens, UniProt P05177).
T2 sequence (P05177 whole entry): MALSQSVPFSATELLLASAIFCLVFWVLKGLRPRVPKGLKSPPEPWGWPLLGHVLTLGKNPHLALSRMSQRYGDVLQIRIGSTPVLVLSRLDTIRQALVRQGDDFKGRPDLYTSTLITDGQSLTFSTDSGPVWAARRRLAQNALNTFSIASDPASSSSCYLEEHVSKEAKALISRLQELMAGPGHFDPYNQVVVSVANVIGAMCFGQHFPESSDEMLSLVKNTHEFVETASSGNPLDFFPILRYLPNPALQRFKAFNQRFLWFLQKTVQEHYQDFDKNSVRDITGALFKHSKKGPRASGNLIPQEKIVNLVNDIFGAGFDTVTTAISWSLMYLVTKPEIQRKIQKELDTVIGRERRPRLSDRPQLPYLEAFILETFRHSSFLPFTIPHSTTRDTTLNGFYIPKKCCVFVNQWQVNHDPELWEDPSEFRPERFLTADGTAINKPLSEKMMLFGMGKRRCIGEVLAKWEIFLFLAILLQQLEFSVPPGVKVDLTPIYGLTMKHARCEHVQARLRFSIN
Kind of data set: Inhibition of CYP1A2 (unknown origin). Format: ADME. In short, it runs like this: as §1

In data set [6] the test system is Plasma. Kind of data set: Fraction unbound in rat plasma. It counts as ADME, cell-free.
A further data set deals with Cytochrome P450 3A4 (Homo sapiens, UniProt P08684). Kind of data set: Inhibition of CYP3A4 (unknown origin).
Cytochrome P450 3A4, sequence (P08684 whole entry): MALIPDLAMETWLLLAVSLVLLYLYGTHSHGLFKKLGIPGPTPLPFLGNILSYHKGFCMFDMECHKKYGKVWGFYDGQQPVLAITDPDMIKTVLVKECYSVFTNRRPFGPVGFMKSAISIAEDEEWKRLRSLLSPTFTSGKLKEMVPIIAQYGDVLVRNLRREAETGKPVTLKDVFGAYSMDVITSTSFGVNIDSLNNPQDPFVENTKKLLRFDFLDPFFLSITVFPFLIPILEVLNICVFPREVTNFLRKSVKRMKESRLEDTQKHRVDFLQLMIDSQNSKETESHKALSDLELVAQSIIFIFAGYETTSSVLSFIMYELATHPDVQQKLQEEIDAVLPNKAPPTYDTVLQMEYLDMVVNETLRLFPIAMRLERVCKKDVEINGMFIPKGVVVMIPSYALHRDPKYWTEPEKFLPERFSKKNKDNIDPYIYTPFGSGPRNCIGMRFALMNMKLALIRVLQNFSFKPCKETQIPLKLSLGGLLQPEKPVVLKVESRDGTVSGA
The target in data set [7] is T1, Glucagon-like peptide 1 receptor. Kind of data set: Positive allosteric modulation of human recombinant GLP1 receptor expressed in 9-3-H cells by calcium mobilization assay in presence of EC20 of GLP1 relative to control. It counts as functional, cell-based.
Data set [8] has the same target. Kind of data set: Positive allosteric modulation of human recombinant GLP1 receptor expressed in 9-3-H cells by calcium mobilization assay in presence of EC20 of liragulitide. It counts as functional, cell-based.
A short description of data set [9]: Intrinsic clearance in rat liver microsomes. It counts as ADME. Particulars: read-out: CLH. Background: Microsomes from liver hold many membrane-bound enzymes, among them those of drug oxidation.
The nature of data set [10]: Intrinsic clearance in human liver microsomes. Format: ADME. Conditions: read-out: CLH. In short, it runs like this: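 Human liver microsome clearance was scaled to predicted hepatic clearance by the well-stirred model. The model used 20 g liver per kg body weight and 21 mL/kg hepatic blood flow.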
For the next data set, the system named is Rattus norvegicus. Kind of data set: Volume of distribution at steady state in rat at 1 mg/kg, iv and […], po. Format: ADME, organism-based. More on the design: dose 1 mg/kg, route oral. Particulars: in vivo. In short, it runs like this: (§2)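 Male Sprague–Dawley rats were dosed IV at 1 mg/kg and PO at […]. Plasma pharmacokinetic parameters were derived from these doses.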

The target of data set [11] is T1, Glucagon-like peptide 1 receptor. Kind of data set: Positive allosteric modulation of human recombinant GLP1 receptor expressed in 9-3-H cells by calcium mobilization assay in presence of EC20 of GLP1. Format: functional, cell-based.
A further data set has as its system Brain. Kind of data set: Fraction unbound in rat brain homogenate. It counts as ADME, tissue-based.
Data set [12] is described as follows: Half life in rat at 1 mg/kg, iv and […], po. Details: dose 1 mg/kg, route oral. Format: ADME, organism-based. Particulars: in vivo. In short, it runs like this: as §2
For data set [13], the target named is T1, Glucagon-like peptide 1 receptor. Kind of data set: Positive allosteric modulation of human recombinant GLP1 receptor expressed in 9-3-H cells by calcium mobilization assay in presence of EC20 of exenatide relative to control. It counts as functional, cell-based.
The target is the same in data set [14]. Kind of data set: Positive allosteric modulation of human recombinant GLP1 receptor expressed in 9-3-H cells by calcium mobilization assay in presence of EC20 of exenatide. Format: functional, cell-based.
Another data set deals with Nucleic Acid. Kind of data set: Ratio of drug level in brain to plasma at 10 mg/kg, ip. Format: ADME, organism-based. More on the design: dose 10 mg/kg, route intraperitoneal. Conditions: rat. In short, it runs like this: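 Rats were dosed IP at 10 mg/kg. Plasma and brain levels were measured at 0.5 h, and the brain:plasma ratio was given as Kp and as Kp,uu, using unbound fractions.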

In data set [15] the target is T1, Glucagon-like peptide 1 receptor. Kind of data set: Positive allosteric modulation of human recombinant GLP1 receptor expressed in 9-3-H cells assessed as fold change at 30 uM by calcium mobilization assay […] relative to control. It counts as functional, cell-based.
Data set [16] shares this target. Kind of data set: Positive allosteric modulation of human recombinant GLP1 receptor expressed in 9-3-H cells by calcium mobilization assay in presence of EC20 of liragulitide relative to control. Format: functional, cell-based.

Each structure is given as a SMILES string. Activity calls are given as the source filed them.

Cytochrome P450 2C9, sequence (P11712 whole entry): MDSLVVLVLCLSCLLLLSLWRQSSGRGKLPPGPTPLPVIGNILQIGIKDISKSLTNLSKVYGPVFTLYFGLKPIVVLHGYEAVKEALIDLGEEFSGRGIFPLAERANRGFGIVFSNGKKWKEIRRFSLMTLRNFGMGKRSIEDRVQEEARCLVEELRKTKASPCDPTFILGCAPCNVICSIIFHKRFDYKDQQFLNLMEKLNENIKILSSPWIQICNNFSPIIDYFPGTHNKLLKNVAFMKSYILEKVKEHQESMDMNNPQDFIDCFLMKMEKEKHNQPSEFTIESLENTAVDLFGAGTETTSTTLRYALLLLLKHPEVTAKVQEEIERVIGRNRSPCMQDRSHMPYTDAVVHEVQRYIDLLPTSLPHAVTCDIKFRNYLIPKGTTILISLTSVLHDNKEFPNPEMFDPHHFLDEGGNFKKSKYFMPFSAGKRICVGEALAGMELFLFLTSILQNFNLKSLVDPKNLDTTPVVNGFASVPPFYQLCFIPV
Melanocortin receptor 4 (Homo sapiens), sequence (P32245 whole entry): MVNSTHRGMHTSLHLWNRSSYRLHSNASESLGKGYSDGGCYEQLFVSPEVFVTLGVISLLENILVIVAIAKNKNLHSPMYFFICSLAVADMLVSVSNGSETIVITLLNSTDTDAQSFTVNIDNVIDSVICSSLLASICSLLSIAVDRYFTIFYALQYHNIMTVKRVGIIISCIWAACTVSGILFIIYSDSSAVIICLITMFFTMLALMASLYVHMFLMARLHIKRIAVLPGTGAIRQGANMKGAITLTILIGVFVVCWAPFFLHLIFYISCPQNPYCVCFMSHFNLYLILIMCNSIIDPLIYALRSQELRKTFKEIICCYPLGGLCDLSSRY

In the case of `CCN1CCCC1CNC(=O)c1cn(C2CCCC2)c(=O)c2c1c1ccccc1n2C` (racemic), the outcome in data set [1] and in data set [4] was inactive. Moreover, the EC50 in [2] (read-out: EC50) stood at 4.1 µM. Moreover, in data set [3], the Emax is 58.9%.
Turning to `CCCCCCN1CCC[C@H]1CNC(=O)c1cn(C2CCCC2)c(=O)c2c1c1ccccc1n2C`, in data set [2] (read-out: EC50), the EC50 is 10.3 µM. The maximal response (Emax) in data set [3] is 55.7%.
In the case of `CCN1CCC[C@H]1CNC(=O)c1cn(C2CCCC2)c(=O)c2c1c1ccccc1n2C`, the IC50 on Cytochrome P450 2C9 is > 20 µM; at Cytochrome P450 2D6 it was > 20 µM; at Cytochrome P450 1A2, > 20 µM; against Cytochrome P450 3A4, 3.2 µM. Further, the EC50 in data set [2] (read-out: EC50) is 2.4 µM; in [2] (read-out: pEC50 (converted)), 2.04 µM. Moreover, the Fu with Plasma [5] and with Plasma [6] was > 10% throughout. Also, the Emax in data set [3] stood at 53.4%.
In the case of `CC(C)N1CCC[C@H]1CNC(=O)c1cn(C2CCCC2)c(=O)c2c1c1ccccc1n2C`, the Emax in data set [7] is 59.2%; in [3], 59.2%; in data set [13], 71.5%; in data set [15] it was 20%; in [16], 59.2%. Moreover, the EC50 in data set [8] was 30 µM; in [11], 1.8 µM; in data set [2] (read-out: EC50), 1.3 µM; in [14], 8.4 µM. Moreover, the IC50 at Cytochrome P450 2C9 and on Cytochrome P450 1A2 was > 30 µM throughout. Moreover, the CLint scaled in data set [9] worked out at 19.9 mL/min/kg; in [10] it was 69.9 mL/min/kg. This compound gave a Vdss in the data set on Rattus norvegicus of 4 L/kg. The Fu with Plasma [5] is reported as 0.146; with Brain, 0.015; with Plasma [6] it was 0.158. In addition, the half-life in data set [12] was found to be 58 min. Besides, the “K(p,uu,brain)” value in the data set with Nucleic Acid was 0.27. Also, in the data set with Nucleic Acid, the Kp was 2.7.
For `COc1ccccc1CN1CCC[C@H]1CNC(=O)c1cn(C2CCCC2)c(=O)c2c1c1ccccc1n2C`, the EC50 in [2] (read-out: EC50) worked out at 12.1 µM. Moreover, in data set [3], the Emax stood at 68.3%.
Regarding `CCCN1CCC[C@H]1CNC(=O)c1cn(C2CCCC2)c(=O)c2c1c1ccccc1n2C`, in data set [2] (read-out: EC50), the EC50 worked out at 6.5 µM. Besides, the Emax in [3] amounted to 48.4%.
In the case of `Cn1c2ccccc2c2c(C(=O)NC[C@@H]3CCCN3CCc3ccccc3)cn(C3CCCC3)c(=O)c21`, the EC50 in [2] (read-out: EC50) is 14.1 µM; in [2] (read-out: pEC50 (converted)), 18.2 µM. For the same compound, the Emax in [3] worked out at 68.5%.

As a reminder, the Emax is the size of the effect at its maximum, as opposed to the concentration needed. Broadly, the IC50 is the concentration needed to halve the response being measured. Lower therefore signals higher potency. The term half-life denotes the time needed for the level to fall by half in the phase considered. Broadly, the Kp is the ratio of the level in a tissue or fluid to that in plasma or blood.

The values above are taken from ChEMBL document CHEMBL3351313, “Discovery of (S)-2-cyclopentyl-N-((1-isopropylpyrrolidin2-yl)-9-methyl-1-oxo-2,9-dihydro-1H-pyrrido[3,4-b]indole-4-carboxamide (VU0453379): a novel, CNS penetrant glucagon-like peptide 1 receptor (GLP-1R) positive allosteric modulator (PAM)” (J Med Chem, 2014).
